An excerpt weighted towards active compounds, which were near 2.4% of everything screened.
NR2E3 ag-1 = activates human photoreceptor nuclear receptor NR2E3; Q9Y5X4; GST-NR2E3/biotin-RetCOR TR-FRET, 1536-well; inhibition of corepressor binding, % at 4.78 µM; hit rate 0.12% among 320,000; AID 2300;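 active = percent inhibition above the cutoff of mean plus 3 SD of all tested compounds, set per screening campaign, cut at about 20% in these data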;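 also: 0% = DMSO wells and 100% = biotin wells as full block of FRET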
Target sequence (Q9Y5X4 whole entry, looked up): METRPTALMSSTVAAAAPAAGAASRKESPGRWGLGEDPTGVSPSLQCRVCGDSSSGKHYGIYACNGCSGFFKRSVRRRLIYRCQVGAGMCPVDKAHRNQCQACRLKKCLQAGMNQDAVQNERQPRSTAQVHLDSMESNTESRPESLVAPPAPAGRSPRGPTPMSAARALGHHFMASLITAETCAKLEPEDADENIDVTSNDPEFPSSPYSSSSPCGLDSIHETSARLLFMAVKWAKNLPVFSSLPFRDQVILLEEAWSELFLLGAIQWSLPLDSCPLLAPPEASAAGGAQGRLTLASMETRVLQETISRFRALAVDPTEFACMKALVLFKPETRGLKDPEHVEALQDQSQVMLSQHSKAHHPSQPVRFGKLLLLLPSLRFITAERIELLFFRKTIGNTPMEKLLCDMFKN
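Material: NR2E3–RetCOR corepressor complex / Incubation: Compound–protein incubation for 5 h at 4 °C / Dosing: compound at 4.8 µM, single dose / Detection: time-resolved FRET / Benchmarks: high control biotin, low control 0.6% DMSO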
NR2E3 ag-2 = activates human NR2E3 receptor; Q9Y5X4; CHO-S Gal4-NCOR/VP16-NR2E3 two-hybrid, luciferase; inhibition of corepressor binding, % at 3.98 µM; AID 602229; hit rate 0.35% among 360,000;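 active = inhibition above the mean of all tested compounds plus 3 SD, cut at about 70% in these data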;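 also: 0% = DMSO with NR2E3 transfected cells and 100% = cells lacking NR2E3 construct; higher means lower luciferase signal from less NR2E3 corepressor binding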
MPTP inh = blocks calcium-induced mitochondrial swelling. isolated mouse mitochondria, Ca2+ swelling absorbance, 30 min. inhibition, % at 10 µM. hit rate 1.4% among 360,000. AID 602449;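 active = inhibition of 50% or more, scaled per plate between neutral and stimulator controls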;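 also: 0% = DMSO wells given calcium and 100% = 1 mM EGTA wells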
aDG glyco act = alpha-DG glycosylation activation; Pro5-aDG cells, alpha-DG glycosylation AlphaScreen (IIH6); 0% Pro5, 100% B10-LARGE cell signal; activation, % at 10 µM; hit rate 0.22% among 360,000; AID 624168;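 active = activation of at least 8% versus controls, or a plate z-score of at least 8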;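 also: Pro5 are CHO cells carrying HIG-tagged alpha-DG that lacks glycosylation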
Jurkat NFkB inh = lowers PMA/ionomycin-induced NF-kB signal in Jurkat cells; PMA/ionomycin-induced NF-kB luciferase reporter, luminescence; inhibition, % at 4 µM; hit rate 0.53% among 330,000; in the data active = inhibition above about 50%
697 NFkB inh = lowers PMA/ionomycin-induced NF-kB signal in 697 B cells. inhibition, % at 4 µM. 697 B-cell NF-kB luciferase reporter, 16 h. hit rate 0.33% among 330,000; in the data active = inhibition above about 35%
MPTP counter = Rhodamine 123 counter-screen of mitochondrial pore hits. shares compounds with MPTP inh. isolated mitochondria, membrane potential, Rhodamine 123 fluorescence. inhibition, % at 10 µM. hit rate 78% among 5,000. AID 624504; in the data active = inhibition above about 22%;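 also: 0% = DMSO vehicle and 100% = positive control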
MPTP abs DR = MPTP inhibition, dose response swelling confirmation; isolated mitochondria swelling, absorbance; AID 651561; shares compounds with MPTP inh; hit rate 58% among 780; IC50, µM; in the data active = IC50 below about 20 µM
MPTP counter DR = active in counter-screen for permeability transition pore inhibitors. shares compounds with MPTP inh. isolated mitochondria counterscreen, fluorescence read-out. IC50, µM. hit rate 49% among 780; in the data active = IC50 below about 80 µM
* marks the source's active call; other numbers are inactive results; i = inactive; . = no result given.

SMILES	NR2E3 ag-1	NR2E3 ag-2	MPTP inh	aDG glyco act	Jurkat NFkB inh	697 NFkB inh	MPTP counter	others
Cc1ccc(S(=O)(=O)N(C(=O)c2ccncc2)c2ccc(OC(=O)c3ccncc3)c3ccccc23)c(C)c1	0.7	-26.7	-3.4	0.7	14.1	-10.9	.
COc1ccc(-c2cc3nc(C)c(CCC(=O)NCc4ccco4)c(C)n3n2)c(OC)c1	3.0	-4.8	2.3	0.1	11.0	28.5	.
C/C=C/c1ccc(OCCOCCNCc2ccccc2)c(OC)c1	-4.1	7.2	0.8	1.2	-3.6	-0.9	.
O=C(C1CCCCC1)N1CCN(c2ccnc3cc(Cl)ccc23)CC1	1.0	29.8	83.1*	1.3	26.3	-6.6	43.1*
CCCn1c(=N)n(CCOc2ccc(OC)cc2)c2ccccc21	-3.8	-11.3	54.0*	0.1	1.0	-10.1	5.4	MPTP abs DR=8.82*;MPTP counter DR=22.7*
COc1ccc(C(=O)/C(C#N)=N/Nc2ccccc2[N+](=O)[O-])cc1	-0.6	-21.9	95.4*	-0.5	40.6	-117.1	88.2*
O=C1NC(=Nc2ccc(Cl)cc2)/C(=C/c2ccco2)S1	1.1	-6.8	78.6*	-0.5	5.8	7.5	56.4*
COc1cccc(CNC(=O)c2cc3c(C)nc4ccccc4c3o2)c1	1.7	33.5	59.9*	0.5	7.2	-14.5	33.6*
O=C1CN(S(=O)(=O)c2cccc(Cl)c2Cl)CCN1	.	-28.1	-0.5	-0.2	9.2	2.1	.
CC(=O)NCCc1ccc(S(=O)(=O)Nc2ccc(NC(=O)c3ccc(F)cc3)cc2)cc1	7.2	-25.3	-0.8	-0.2	3.8	-5.5	.
O=C(Nc1cccc(O)c1)c1ccc(C(F)(F)F)cc1	-1.1	-30.5	1.2	-0.3	-107.5	-23.4	.
Fc1ccc(NC(=S)NCc2ccc3c(c2)OCO3)cc1	-2.8	-0.2	11.4	0.1	1.1	-6.3	.
COC(=O)c1ccc2c(c1)C(C)(C)C(/C=C/c1ccc(O)cc1)=[N+]2C	5.3	41.8	86.2*	-0.4	45.3	-65.8	-24.8
O=c1cc(CO)oc(C(Nc2ccccn2)c2ccc(C(F)(F)F)cc2)c1O (stereo unspecified)	0.6	-16.9	68.4*	-0.1	-1.5	-8.3	-13.6	MPTP abs DR=11.3*;MPTP counter DR=>80
CCOC(=O)N1CCC(NS(=O)(=O)c2cc(Br)cc3c2N(C(=O)CC)CC3)CC1	1.8	17.6	2.6	0.3	3.4	20.9	.
Nc1nnnn1/N=C/C=C/c1ccccc1	-0.9	-40.5	4.7	-0.1	-6.1	-2.3	.
Cc1ccc(S(=O)(=O)N2CCC(C(=O)OCC(=O)N(C)C3CCS(=O)(=O)C3)CC2)cc1C (stereo unspecified)	1.1	9.8	0.1	0.1	-6.1	16.3	.
Cc1ccc(N2CC(=O)N(CC(=O)O)C2=O)cc1	5.5	-4.6	-0.9	-0.1	1.6	0.6	.
C=CCN(c1ccccc1)S(=O)(=O)c1cccc(C(=O)Nc2nnc(SCC)s2)c1	2.9	1.8	67.3*	0.6	10.3	-7.9	66.7*
Cc1ccc(S(=O)(=O)NC(=O)COc2cc(C)ccc2C(C)C)cc1	3.5	-9.2	-1.1	0.0	4.2	18.8	.
Cc1ccc(NC(=O)Nc2nnc(-c3ccncc3)s2)cc1C	0.4	-42.9	86.6*	-0.4	-20.1	-32.8	78.8*
O=C(CCC(=O)c1cccs1)NCCc1ccc(F)cc1	-1.2	2.6	-1.0	0.3	6.9	-3.2	.
Cc1cc(NC(=O)Nc2ccc(Cl)c(Cl)c2)n(-c2ccccc2)n1	-0.2	-29.8	86.3*	-0.2	3.9	3.8	86.6*
Fc1cccc(Cc2c(C3CCCCC3)nc3c4ccccc4ccn23)c1	.	-72.3	2.6	0.1	.	.	.
N/C(=N\OC(=O)Nc1ccccc1)c1ncc(C(F)(F)F)cc1Cl	-2.2	-10.6	-0.2	0.8	-21.6	6.7	.
SMILES	NR2E3 ag-1	NR2E3 ag-2	MPTP inh	aDG glyco act	Jurkat NFkB inh	697 NFkB inh	MPTP counter	others
O=C1COc2ccc(S(=O)(=O)Nc3ccc(F)cc3)cc2N1	3.2	5.8	0.2	0.1	6.0	3.2	.
Cc1ccc(CNC(=O)[C@H]2O[C@@H](n3ccc(N)nc3=O)[C@H](O)[C@@H]2O)o1	.	0.8	-0.6	-0.5	.	.	.
COc1ccc(C2CC(c3ccccc3)=NN2c2ccc(N)cc2)cc1 (stereo unspecified)	-1.4	-91.6	73.1*	-0.2	-28.8	-28.1	71.0*
O=C(COCc1cc(-c2ccc3c(c2)OCO3)on1)Nc1cccnc1Cl	1.2	-19.1	1.1	-0.2	5.6	10.5	.
COc1ccc(C(=O)/C=C/Nc2ccc(S(=O)(=O)Nc3cccc(C(C)=O)c3)cc2)cc1	1.0	-28.6	97.0*	1.3	-14.5	-27.2	84.3*
O=C(Nc1cccc(C(F)(F)F)c1)Nc1ccc(N2CCCC2)c(S(=O)(=O)Nc2ccccc2Cl)c1	1.1	3.4	93.9*	0.3	-26.8	1.5	40.9*
Cn1nc(-c2ccccc2)cc1NC(=O)Nc1ccc(F)cc1	-2.3	7.2	65.6*	0.0	-8.1	-0.5	80.7*
CCOC(=O)[C@]12CCC=C1N(Cc1ccc(Cl)cc1Cl)C(=O)[C@H](CC(=O)N1CCSCC1)C2	.	8.6	0.0	-0.3	.	.	.
COc1cc(C2SCC(=O)N2c2c(C)n(C)n(-c3ccccc3)c2=O)ccc1O (stereo unspecified)	1.1	1.5	-0.2	-0.2	-3.3	-8.6	.
Cc1nc2cc(-c3ccsc3-n3c(C)ccc3C)[nH]n2c(=O)c1Cl	2.7	-21.4	66.6*	0.1	8.5	-8.0	51.2*
O=C(NNC1=C(C(=O)C(F)(F)F)CCC1)c1ccc(Cl)cc1	4.7	-34.1	91.9*	-0.5	10.5	-20.5	76.9*
O=C(c1ccc(S(=O)(=O)N2CCOCC2)cc1)N1CCN(S(=O)(=O)c2ccc(Cl)s2)CC1	1.1	25.0	1.3	-0.1	-10.8	-13.2	.
COc1ccc(/C=C2/SC(=O)N(CCNC(=O)C3COc4ccccc4O3)C2=O)cc1 (stereo unspecified)	-1.9	-0.4	6.4	0.4	-31.3	-16.7	.
CCN(CC)S(=O)(=O)c1ccc(S(=O)(=O)Nc2ccc3c(c2)oc2ccccc23)cc1	-1.5	16.8	60.3*	-0.1	-3.1	16.9	83.5*
Oc1c(Br)cc(Br)cc1CNc1ccc(F)cc1	2.9	-6.7	77.8*	-0.4	5.7	7.2	80.9*
CC(NC(=S)Nc1ccc(OC(F)F)cc1OC(F)F)C(C)(C)C (stereo unspecified)	-0.3	1.3	86.2*	0.7	-11.8	-3.6	90.7*
N/C(=N\OC(=O)Nc1ccc(Cl)cc1)c1ncc(C(F)(F)F)cc1Cl	1.0	-26.3	56.1*	-0.1	-6.7	7.4	112.7*
CCOC(=O)c1c(CNCCN(CC)CC)n(C)c2cc(Br)c(OC)cc12	1.8	8.7	74.2*	3.5	-17.4	-19.1	-13.7	MPTP abs DR=i;MPTP counter DR=>80

Bioassay records as filed in PubChem BioAssay.
